The results in this text go back to ChEMBL document CHEMBL1150416, “Design, synthesis and spectroscopic studies of resveratrol aliphatic acid ligands of human serum albumin” (Bioorg Med Chem, 2008).

For data set [1], the target named is T1, Albumin (Homo sapiens, UniProt P02768). The data set is described as follows: Binding affinity to human serum albumin assessed as increase in drug-induced fluorescence at 4 uM by fluorescence enhancing measurement. It is filed as ADME. The conditions noted are these: isolated protein. An outline of the steps:
(§1)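 HSA binding was read as the resveratrol-moiety fluorescence at 388 nm. The compound was fixed at 4 µM in 50 mM phosphate buffer, pH 7, with HSA either fixed at 4 µM or increased from 2 to 16 µM, at 298 K. Solutions were read 2 min after mixing against buffer/HSA blanks. Ka came from a non-linear fit of fluorescence versus [HSA].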

A short description of data set [2]: Solubility in over saturated phosphate buffer assessed per 100 g at pH 7 after 2 mins. It counts as physicochemical. The following applies: pH 7, 2 min. An outline of the steps:
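Over-saturated solution made by tapping a suspension in 50 mM phosphate buffer (pH 7) for 2 min at 295 K. Content was read by UV–vis at 304 nm and converted using an extinction coefficient of 33,913 M-1 cm-1.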

For data set [3], the target named is T1, Albumin. The data set can be described thus: Binding affinity to human serum albumin by fluorescence quenching measurement. It counts as ADME. The conditions noted are these: isolated protein. An outline of the steps: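 HSA intrinsic (Trp) fluorescence quenching at 298 K in 50 mM phosphate buffer, pH 7. HSA was held at a fixed level while compound amounts were increased. Excitation 280 nm, emission recorded 290–360 nm, intensity taken at 350 nm; samples read 2 min after mixing, with buffer blanks. Ka was obtained by fitting the modified Stern–Volmer equation.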

The nature of data set [4]: Solubility in phosphate buffer assessed per 100 g at pH 7. It is filed as physicochemical. The method in brief: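 Excess solid stirred 1 h with pure water or 50 mM phosphate buffer (pH 7; 20 mM NaH2PO4 + 30 mM Na2HPO4) in a sealed dual-wall flask held at 295 K by circulating water. The solid was removed by two 2-min centrifugations. Dissolved content was read by UV–vis at 304 nm and converted using an extinction coefficient of 33,913 M-1 cm-1.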

The nature of data set [5]: Aqueous solubility assessed per 100 g in pure water. The conditions noted are these: pH 7.
Data set [6] has as its target T1, Albumin. The data set is described as follows: Binding affinity to human serum albumin assessed as decrease in UV absorbance by UV-vis measurement. More on the design: scale not given: the % may be the effect or the level left. The following applies: isolated protein. It counts as ADME. An outline of the steps:
(§2)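 The compound was held at 4 µM in 50 mM phosphate buffer, pH 7 (20 mM NaH2PO4 and 30 mM Na2HPO4), and HSA was added at increasing concentrations. UV–vis absorbance of the compound was read at 318 nm, 2 min after thorough mixing. Buffers without HSA and with matching HSA levels served as blanks. Each compound solution was used only once.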

In data set [7] the target is T1, Albumin. The data set can be described thus: Binding affinity to human serum albumin at 4 uM by fluorescence enhancing measurement. It counts as ADME. The following applies: isolated protein. The method in brief:
as §1

Data set [8] deals with T1, Albumin. The data set is described as follows: Binding affinity to human serum albumin at 4 uM by UV-vis measurement. It counts as ADME. The method in brief: as §2

T1 sequence (P02768 whole entry): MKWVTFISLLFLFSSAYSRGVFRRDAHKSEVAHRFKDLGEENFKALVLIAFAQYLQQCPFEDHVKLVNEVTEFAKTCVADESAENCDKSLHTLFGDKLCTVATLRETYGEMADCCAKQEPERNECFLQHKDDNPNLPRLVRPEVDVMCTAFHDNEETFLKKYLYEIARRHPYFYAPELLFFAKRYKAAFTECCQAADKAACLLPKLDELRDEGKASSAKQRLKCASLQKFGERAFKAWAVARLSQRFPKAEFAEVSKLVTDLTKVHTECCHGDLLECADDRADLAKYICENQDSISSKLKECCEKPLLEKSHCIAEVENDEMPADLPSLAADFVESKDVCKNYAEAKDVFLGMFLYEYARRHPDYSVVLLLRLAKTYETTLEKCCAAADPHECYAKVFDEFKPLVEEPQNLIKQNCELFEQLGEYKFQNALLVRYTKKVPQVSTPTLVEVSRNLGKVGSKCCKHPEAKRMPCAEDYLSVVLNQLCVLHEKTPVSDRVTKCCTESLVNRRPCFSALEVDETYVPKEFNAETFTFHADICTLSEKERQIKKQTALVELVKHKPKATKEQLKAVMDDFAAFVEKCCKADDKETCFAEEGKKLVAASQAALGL

Regarding `O=C(O)COc1ccc(/C=C/c2cc(O)cc(O)c2)cc1`, the Activity on Albumin [1] amounted to 50%. The solubility amounted to 867.8 mg in data set [2], 313.8 mg in data set [4] and 80.91 mg in data set [5]. In addition, the Ka on Albumin [3] turned out to be 2.95 ×10⁵ /M.

On Albumin [3], `CCOC(=O)COc1ccc(/C=C/c2cc(O)cc(O)c2)cc1` came in with a Ka of 1.14 ×10⁵ /M. The values for the solubility in data set [4] and in data set [5] were 1.4 mg and 1.93 mg, respectively.

With `O=C(O)CCCCCOc1ccc(/C=C/c2cc(O)cc(O)c2)cc1` [RESVERATROL HEXANOIC ACID], on Albumin [6], the Activity is 20%. Moreover, the Ka at Albumin [3] is recorded as 67 ×10⁵ /M; on Albumin [7], 31.2 ×10⁵ /M; on Albumin [8] (human, isolated protein, 4 µM) it was 26.2 ×10⁵ /M. In addition, the values for the solubility in data set [4] and in data set [5] were 10.54 mg and 4.52 mg, respectively. For the same compound, the Kd on Albumin [8] turned out to be 382 nM.

Regarding `COC(=O)CCCCCOc1ccc(/C=C/c2cc(O)cc(O)c2)cc1`, the Ka on Albumin [3] is recorded as 3.05 ×10⁵ /M. Further, the results for the solubility in data set [4] and in data set [5] were 0.085 mg and 0.032 mg, respectively.

With `Oc1ccc(/C=C/c2cc(O)cc(O)c2)cc1` [RESVERATROL], on Albumin [3], the Ka amounted to 1.64 ×10⁵ /M. The solubility in data set [4] and in data set [5] was 3.24 mg in each case.
